Shown are actives, neighbours in structure and some others; about 3.1% of the full set was active somewhere.
RAM network inh – inhibitors of the yeast RAM network, primary screen, dse1pr::URA3 reporter, 5-FOA selection; S. cerevisiae dse1pr::URA3 reporter, 5-FOA growth OD615, 2 d; analog-sensitive cbk1-as2 kinase mutant strain; inhibition, % at 50 µM; hit rate 1.8% among 190,000; AID 868, 2007;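 active = inhibition above a set limit, 3 SD over mean compound inhibition, cut at about 8.4% in these data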;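 note: inhibition rescues growth on 5-FOA so higher OD means more RAM inhibition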
INS promoter inh – inhibitors of insulin promoter-driven GFP, primary screen, imaging, TRM-6 cells, eGFP reporter, cell count. reporter expression induced with tamoxifen. inhibition, % at 2 µM. hit rate 0.9% among 130,000;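 active = inhibition above the mean plus 3 SD, with well images judged a real hit on visual review, cut at about 60% in these data, passing the limit was not always enough; inconclusive = inhibition over the cutoff but images rejected on review; inactive = inhibition not above the cutoff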
BB579 growth dn – growth inhibitors of yeast BB579 in restrictive medium, primary screen, yeast lifespan-shortening project, S. cerevisiae | hit rate 0.51% among 140,000 | inhibition, % at 10 µM | AID 804, 2007 | OD615, 48 h;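 active = inhibition above a set limit, 3 SD over the mean compound inhibition, cut at about 44% in these data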
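Test system: Saccharomyces cerevisiae DeaD strain BB579, replicative lifespan model yeast | Buffer or medium: Restrictive CSMM-D medium | Doses: One dose, 10 µM compound with 0.25% DMSO | Incubation: 48 h exposure, 30 °C | Detection: Culture absorbance at 615 nm | Control set: Amphotericin B at 10 µg/mL as positive control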
Ins promoter up – insulin promoter activators in MIN6 cells, imaging, high-content screening, mouse beta cells; MIN6 insulin promoter-GFP reporter; hits give high values; z-score at 5 µM; hit rate 0.3% among 190,000;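 active = z-score above 3 at 5 µM with at least 500 cells counted in the well; inconclusive = wells under 500 cells, flagged as cytotoxic or low count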
Yeast lifespan up – compounds extending yeast replicative lifespan, primary screen, S. cerevisiae, OD615; inhibition of the nicotinamide effect, % at 10 µM; hit rate 0.68% among 130,000; S. cerevisiae growth with nicotinamide; deaD strain in restrictive glucose medium;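 active = inhibition above a set limit, placed 3 SD over the median of all compounds, cut at about 26% in these data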
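System: Modified budding yeast, DeaD strain | Buffer or medium: Restrictive glucose medium | Also added: 1.5 mM nicotinamide | Doses: 10 µM single point, 0.25% DMSO | Schedule: 48 h compound exposure at 30 °C, humidified | Detection: Absorbance at 615 nm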
RAM efflux-def – 5-FOA growth of efflux-deficient control yeast, dose response, counter-screen for RAM network inhibitor project, S. cerevisiae, OD615; shares compounds with RAM network inh; S. cerevisiae efflux-deficient reporter strain, 5-FOA growth OD615, 2 days; 1,200 tested, under 10 active; max inhibition, %; call rule not given here
Numbers stand for hits.

How did COc1cc(NC(=O)c2ccc3c(c2)OCO3)c2ncccc2c1 do in these assays?
RAM network inh: 12.3; INS promoter inh: inactive; BB579 growth dn: inactive; Yeast lifespan up: inactive; RAM efflux-def: inactive

What do the screens show for `CCc1oc2ccccc2c1C(=O)c1cc(Br)c(O)c(Br)c1`?
RAM network inh: 15.6; INS promoter inh: inactive; BB579 growth dn: 82.0; Yeast lifespan up: inactive; RAM efflux-def: inactive

Results for COc1ccc(-n2c(COc3ccc(C)cc3)nnc2SCc2ccc(C#N)cc2)cc1 ?
RAM network inh: 9.6; INS promoter inh: inactive; BB579 growth dn: inactive; Ins promoter up: inactive; Yeast lifespan up: inactive

What do the screens show for `COc1ccc(-c2nn(C)c(=O)c3ccccc23)cc1CNC(=O)NC1CCCCC1`?
RAM network inh: inactive; INS promoter inh: inactive; Ins promoter up: inactive

How did COc1ccc(-n2c(C)cc(-c3csc(N)n3)c2C)cc1 do in these assays?
RAM network inh: inactive; INS promoter inh: inactive; BB579 growth dn: inactive; Ins promoter up: inactive; Yeast lifespan up: inactive

Results for CC1CCCCN1C(=O)c1cc(Cl)ccc1[N+](=O)[O-] (configuration not stated) ?
RAM network inh: inactive; INS promoter inh: inactive; BB579 growth dn: inactive; Ins promoter up: inactive; Yeast lifespan up: inactive

What do the screens show for `COC(=O)c1ccc(COc2ccc3c(C)c(C)c(=O)oc3c2C)o1`?
RAM network inh: inactive; INS promoter inh: inactive; BB579 growth dn: inactive; Ins promoter up: inactive; Yeast lifespan up: inactive

What do the screens show for `Cc1nc2ccc(NC(=O)NC(=O)c3c(Cl)cccc3Cl)cc2o1`?
Ins promoter up: inactive

Results for COc1ccc(Nc2ncccc2C(=O)Nc2ccccc2)cc1 ?
RAM network inh: inactive; INS promoter inh: inactive; BB579 growth dn: inactive; Ins promoter up: inactive; Yeast lifespan up: inactive

How did COc1ccc(-c2nc3ccccc3s2)cc1O do in these assays?
RAM network inh: inactive; INS promoter inh: 86; BB579 growth dn: inactive; Ins promoter up: inactive; Yeast lifespan up: inactive

What do the screens show for `O=c1c2ccccc2nc(SCc2cccc(F)c2)n1Cc1ccco1`?
RAM network inh: 13.7; INS promoter inh: inactive; BB579 growth dn: inactive; Ins promoter up: inactive; Yeast lifespan up: inactive; RAM efflux-def: inactive

Results for COc1ccc(-c2nc(N)ncc2Oc2ccccc2Br)c(O)c1 ?
RAM network inh: inactive; INS promoter inh: inactive; BB579 growth dn: inactive; Ins promoter up: inactive; Yeast lifespan up: inactive

What do the screens show for `O=C1CC(N2CCN(Cc3ccccc3)CC2)C(=O)N1c1ccccc1` (configuration not stated)?
RAM network inh: inactive; BB579 growth dn: inactive; Ins promoter up: inactive; Yeast lifespan up: inactive

What do the screens show for `CC(C)CNC(=O)c1ccccc1NC(=O)c1ccc(CSc2ccccc2)cc1`?
RAM network inh: 18; INS promoter inh: inactive; BB579 growth dn: inactive; Ins promoter up: inactive; Yeast lifespan up: inactive; RAM efflux-def: inactive

What do the screens show for `CC(C)(Oc1ccc(Cl)cc1)C(=O)NC1=NN(c2ccccc2)C(=O)C1`?
RAM network inh: inactive; BB579 growth dn: 96; Ins promoter up: inactive; Yeast lifespan up: inactive

Results for CN1CCOC(=O)/C1=N/Nc1cc(Cl)ccc1Cl ?
RAM network inh: inactive

What do the screens show for `CCc1ccc(-n2c(C)nc3cc(C(=O)NCc4cccnc4)ccc32)cc1`?
RAM network inh: inactive

How did Cn1nc(C(F)(F)F)c(/C=N/OC(=O)c2ccccc2)c1SCc1ccccc1Cl do in these assays?
RAM network inh: 12.1; INS promoter inh: inactive; BB579 growth dn: inactive; Ins promoter up: inactive; Yeast lifespan up: inactive; RAM efflux-def: inactive

Results for O=C(NCc1ccc(Cl)cc1)c1cc([N+](=O)[O-])ccc1Cl ?
RAM network inh: inactive; Ins promoter up: inactive

How did CC(=O)c1ccc(NC(=S)NC2CCCC(C)C2C)cc1 (configuration not stated) do in these assays?
RAM network inh: 20.4; Ins promoter up: inactive; RAM efflux-def: inactive

Results for CCN1CC(CN(C)Cc2cn(-c3ccc(C)cc3)nc2-c2cccc(C)c2)CC1=O (configuration not stated) ?
RAM network inh: inactive; INS promoter inh: inactive; Ins promoter up: inactive

What do the screens show for `CCCc1ccc(-c2cc(NC(=O)CSc3nnc(N)s3)n(-c3ccccc3)n2)cc1`?
RAM network inh: inactive; BB579 growth dn: inactive; Ins promoter up: inactive; Yeast lifespan up: inactive

Results for COc1ccccc1OCC(=O)Nc1ccc(-c2nnc(-c3ccco3)o2)cc1 ?
RAM network inh: 12; INS promoter inh: inactive; Ins promoter up: inactive; RAM efflux-def: inactive

How did O=C1Nc2ccccc2S/C1=C/Nc1cccc(Cl)c1 do in these assays?
RAM network inh: 8.4; BB579 growth dn: inactive; Ins promoter up: inactive; Yeast lifespan up: inactive

How did O=C(CSc1nnc2n1CCCCC2)Nc1ccc(N2CCOCC2)cc1 do in these assays?
Ins promoter up: inactive

How did Cc1ccccc1OCC(=O)OCC(=O)c1ccc(-c2ccccc2)cc1 do in these assays?
RAM network inh: 14.2; BB579 growth dn: inactive; Ins promoter up: inactive; Yeast lifespan up: inactive; RAM efflux-def: inactive

Results for O=C1c2cccc3cccc(c23)C(=O)N1OS(=O)(=O)c1ccccc1 ?
RAM network inh: inactive; INS promoter inh: inactive; BB579 growth dn: inactive; Ins promoter up: inactive; Yeast lifespan up: inactive

What do the screens show for `COc1ccc(Cl)cc1N1C(=O)/C(=C\c2sccc2C)N=C1SCC(=O)NC1CC1`?
RAM network inh: 8.6; BB579 growth dn: inactive; Yeast lifespan up: inactive

How did COc1ccc(CNC(=O)COC(=O)c2cnccn2)cc1 do in these assays?
RAM network inh: inactive; INS promoter inh: inactive; BB579 growth dn: inactive; Ins promoter up: inactive; Yeast lifespan up: inactive

Results for Cc1ccc(CSc2nc3ccccc3c(=O)n2Cc2ccco2)cc1 ?
RAM network inh: 14.2; INS promoter inh: inactive; BB579 growth dn: inactive; RAM efflux-def: inactive

How did CCN(CC)S(=O)(=O)c1cc(NS(=O)(=O)c2c(Cl)cccc2Cl)ccc1C do in these assays?
RAM network inh: 14.5; INS promoter inh: inactive; BB579 growth dn: inactive; Ins promoter up: inactive; Yeast lifespan up: 27.7; RAM efflux-def: inactive

How did C=CCn1cccc(/C=C/C(=O)c2ccc(C(C)(C)C)cc2)c1=S do in these assays?
RAM network inh: 16.5; INS promoter inh: inactive; BB579 growth dn: inactive; Ins promoter up: inactive; Yeast lifespan up: inactive; RAM efflux-def: inactive

How did Cc1ccc(S(=O)(=O)N2CCCCCC2)cc1[N+](=O)[O-] do in these assays?
RAM network inh: inactive; INS promoter inh: inactive; BB579 growth dn: inactive; Ins promoter up: inactive; Yeast lifespan up: inactive

How did COc1ccc(N(CC(=O)NCc2ccc(C)cc2)S(=O)(=O)c2c(C)nn(C)c2C)cc1 do in these assays?
RAM network inh: 15; INS promoter inh: inactive; BB579 growth dn: inactive; Ins promoter up: inactive; Yeast lifespan up: inactive; RAM efflux-def: inactive

What do the screens show for `COC(=O)c1cc(=O)n(CCc2ccccc2)c(=Nc2ccc(F)cc2)s1`?
RAM network inh: 12; BB579 growth dn: inactive; Ins promoter up: inactive; Yeast lifespan up: inactive; RAM efflux-def: inactive

Screening results from PubChem BioAssay.
